Results from ChEMBL document CHEMBL4699416, “Allocolchicinoids bearing a Michael acceptor fragment for possible irreversible binding of tubulin” (RSC Med Chem, 2020).
Calls of active or inactive are those of the source. The calls are words filed in the database; no cut-off is given here.

Tests used:
[1] = Induction of cell cycle arrest in […] L929 cells assessed as G1 phase at 5 uM incubated for 72 hrs by propidium iodide staining based flow cytometry analysis (reference value: 91 %); format: functional
HEK293 = experiment: Cytotoxicity against human HEK293 cells assessed as inhibition of cell growth incubated for 72 hrs by MTT assay; format: functional, cell-based; conditions: HEK293, 72 h
Procedure, shortened: (§1)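 Cells in DMEM with 10% FCS, seeded 24 h before assay at 3 × 10^5 cells per mL and incubated overnight. DMSO stocks (20 mM) diluted to 20 μM–0.1 nM and added to cells for 72 h, with untreated controls. MTT added for the last 6 h, formazan dissolved in DMSO, OD read at 540 nm.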

[2] = Induction of cell cycle arrest in […] L929 cells assessed as G2/M phase at 5 uM incubated for 72 hrs by propidium iodide staining based flow cytometry analysis (reference value: 8 %); format: functional
HaCaT = experiment: Cytotoxicity against human HaCaT cells assessed as inhibition of cell growth incubated for 72 hrs by MTT assay; format: functional, cell-based; procedure, shortened: as §1
[3] = Induction of apoptosis in […] L929 cells at 5 uM incubated for 72 hrs by propidium iodide staining based flow cytometry analysis (reference value: 1.2 %); format: functional
COLO357 [4] = experiment: Induction of mitotic arrest in human COLO357 cells assessed as disruption of mitotic spindle arrangement at 5 uM incubated for 72 hrs by immunofluorescence based confocal microscopic analysis; format: functional, cell-based
Procedure, shortened: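 COLO-357 cells (10^5 per coverslip) grown overnight, then exposed to 5 μM in complete medium for 72 h. Fixed in 1% paraformaldehyde and permeabilized with 0.1% Triton X100 in PBS. Stained with anti-β-tubulin antibody and AlexaFluor555 anti-mouse IgG, nuclei with Hoechst 33342, then imaged by confocal microscopy.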

COLO357 [5] = experiment: Induction of cell cycle arrest in human COLO357 cells assessed as G1 phase at 5 uM incubated for 72 hrs by propidium iodide staining based flow cytometry analysis (reference value: 91.1 %); format: functional
COLO357 [6] = experiment: Induction of cell cycle arrest in human COLO357 cells assessed as G2/M phase at 5 uM incubated for 72 hrs by propidium iodide staining based flow cytometry analysis (reference value: 7.2 %); format: functional
BXPC-3 = experiment: Cytotoxicity against human BxPC-3 cells assessed as inhibition of cell growth incubated for 72 hrs by MTT assay; format: functional, cell-based; conditions: BXPC-3, 72 h; procedure, shortened: as §1
COLO357 [7] = experiment: Cytotoxicity against human COLO-357 cells assessed as inhibition of cell growth incubated for 72 hrs by MTT assay; format: functional, cell-based; conditions: COLO357, 72 h; procedure, shortened: as §1
[8] = Toxicity in iv dosed C57BL/6 mouse assessed as lethal dose measured after 40 to 48 hrs; format: organism-based; conditions: in vivo, time 40-48 hrs; for LD50: C57BL/6, mouse; for LD100: mouse
Procedure, shortened: (§2)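 Acute toxicity in C57BL/6 mice, 6–8 weeks old, 10 per group. Each mouse got one intravenous dose of 4, 7, 10 or 13 mg kg–1. The dose range was set in preliminary experiments. Signs of toxicity (ruffled fur, poor mobility, lower body temperature) and lethality were recorded at 24 h and 48 h after injection. Survivors at 48 h were followed for 1 week. LD50 and LD100 were derived.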

COLO357 [9] = experiment: Induction of apoptosis in human COLO357 cells at 5 uM incubated for 72 hrs by propidium iodide staining based flow cytometry analysis (reference value: 0.3 %); format: functional
[10] = Inhibition of lamb brain tubulin polymerization assessed as reduction in microtubule formation incubated for 40 mins by spectrophotometric analysis; format: tissue-based, Ovis aries
[11] = Toxicity in iv dosed C57BL/6 mouse assessed as lethal dose measured after 24 hrs; format: organism-based; conditions: in vivo; procedure, shortened: as §2

Row | SMILES | IC50 (HEK293) [nM] | IC50 (HaCaT) [nM] | IC50 (BXPC-3) [nM] | IC50 (COLO357 [7]) [nM] | also measured
1 | COc1cc2c(c(OC)c1OC)-c1ccc(OC)c(=O)cc1[C@@H](NC(C)=O)CC2 [COLCHICINE] | 16 | 3 | 16 | 16 | Activity [1]: 30%; Activity [2]: 74%; Activity [3]: 3%; Activity (COLO357 [4]): Active; Activity (COLO357 [5]): 33%; Activity (COLO357 [6]): 61%; LD50 [8]: 8.5 mg/kg; LD100 [8]: 10.9 mg/kg; Activity (COLO357 [9]): 10%
2 | C/C=C/C=C/C(=O)NCC(=O)N[C@H]1CCc2cc(OC)c(OC)c(OC)c2-c2cc3cc(CO)oc3cc21 | 400 | 400 | 400 | 400 | –
3 | C/C=C/C=C/C(=O)OCC(=O)N[C@H]1CCc2cc(OC)c(OC)c(OC)c2-c2cc3cc(COC(C)=O)oc3cc21 | 3 | 0.6 | 16 | 16 | –
4 | C=CC(=O)OCC(=O)N[C@H]1CCc2cc(OC)c(OC)c(OC)c2-c2ccc(C(=O)OC)cc21 | 16 | 16 | 16 | 16 | –
5 | COC(=O)c1ccc2c(c1)[C@@H](NC(=O)COC(=O)/C=C/C(F)(F)F)CCc1cc(OC)c(OC)c(OC)c1-2 | 16 | 16 | 16 | 16 | –
6 | COC(=O)c1ccc2c(c1)[C@@H](NC(=O)CNC(=O)/C=C/C(F)(F)F)CCc1cc(OC)c(OC)c(OC)c1-2 | 80 | 16 | 16 | 80 | –
7 | COC(=O)c1ccc2c(c1)[C@@H](NC(=O)COC(=O)CC(C)SC[C@@H](NC(C)=O)C(=O)OC)CCc1cc(OC)c(OC)c(OC)c1-2 (mixture of isomers) | 16 | 16 | 16 | 80 | –
8 | C/C=C/C=C/C(=O)NCC(=O)N[C@H]1CCc2cc(OC)c(OC)c(OC)c2-c2ccc(C(=O)OC)cc21 | 16 | 3 | 3 | 16 | –
9 | C/C=C/C(=O)NCC(=O)N[C@H]1CCc2cc(OC)c(OC)c(OC)c2-c2ccc(C(=O)OC)cc21 | 80 | 80 | 80 | 80 | –
10 | COC(=O)c1ccc2c(c1)[C@@H](NC(=O)CNC(=O)C=C(C)C)CCc1cc(OC)c(OC)c(OC)c1-2 | 16 | 16 | 16 | 80 | –
11 | COC(=O)c1ccc2c(c1)[C@@H](NC(=O)COC(=O)C=C(C)C)CCc1cc(OC)c(OC)c(OC)c1-2 | 16 | 3 | 3 | 16 | –
12 | C/C=C/C(=O)OCC(=O)N[C@H]1CCc2cc(OC)c(OC)c(OC)c2-c2ccc(C(=O)OC)cc21 | 3 | 3 | 16 | 16 | Activity (COLO357 [4]): Active; Activity (COLO357 [5]): 32%; Activity (COLO357 [6]): 60%; LD50 [8]: 6.5 mg/kg; LD100 [8]: 9.8 mg/kg; Activity (COLO357 [9]): 9.3%
13 | C/C=C/C=C/C(=O)OCC(=O)N[C@H]1CCc2cc(OC)c(OC)c(OC)c2-c2ccc(C(=O)OC)cc21 | 3 | 0.6 | 3 | 3 | Activity [1]: 40%; IC50 [10]: 6780 nM; Activity [2]: 61%; Activity [3]: 5.6%; Activity (COLO357 [4]): Active; LD50 at 24 h ([11]; C57BL/6, mouse): 6.1 mg/kg; LD100 ([11]; mouse, 24 h): 8.4 mg/kg
14 | C=CC(=O)NCC(=O)N[C@H]1CCc2cc(OC)c(OC)c(OC)c2-c2ccc(C(=O)OC)cc21 | 400 | 80 | 80 | 400 | –
